Results published in ChEMBL document CHEMBL4265991 (Bioorg Med Chem, 2018).
Converted amounts (≈) assume the structure as drawn.

How the values were obtained:
[1] = Drug level in DTT containing buffer treated with 3-((5-Phenyl-1,3,4-oxadiazol-2-yl)thio)benzo[b]thiophene-1,1-dioxide by LC-MS analysis; format: physicochemical
[2] = Cytotoxicity against human HepG2 cells after 24 hrs by resazurin dye-based fluorescence analysis; format: cell-based
Procedure, shortened: (§1)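 Cells seeded at 3000 per well in DMEM with 10% FBS. Compound […], applied as a 2-fold dilution series mixed directly with the cells. Incubated 24 h at 37 °C in 5% CO2, then 10 µM resazurin was added for 3 h. Fluorescence read at ex/em 560/590 nm. DMSO served as negative control.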

[3] = target: Inosine-5'-monophosphate dehydrogenase 2 (Homo sapiens, UniProt P12268); assay: Inhibition of recombinant human His-tagged IMPDH2 expressed in Escherichia coli BL21 (DE3) using IMP as substrate in presence of NAD
[4] = target: Inosine-5'-monophosphate dehydrogenase 1 (Homo sapiens, UniProt P20839); assay: Inhibition of recombinant human His-tagged IMPDH1 expressed in Escherichia coli BL21 (DE3) using IMP as substrate in presence of NAD
Inosine-5'-monophosphate dehydrogenase 1, sequence (P20839 whole entry): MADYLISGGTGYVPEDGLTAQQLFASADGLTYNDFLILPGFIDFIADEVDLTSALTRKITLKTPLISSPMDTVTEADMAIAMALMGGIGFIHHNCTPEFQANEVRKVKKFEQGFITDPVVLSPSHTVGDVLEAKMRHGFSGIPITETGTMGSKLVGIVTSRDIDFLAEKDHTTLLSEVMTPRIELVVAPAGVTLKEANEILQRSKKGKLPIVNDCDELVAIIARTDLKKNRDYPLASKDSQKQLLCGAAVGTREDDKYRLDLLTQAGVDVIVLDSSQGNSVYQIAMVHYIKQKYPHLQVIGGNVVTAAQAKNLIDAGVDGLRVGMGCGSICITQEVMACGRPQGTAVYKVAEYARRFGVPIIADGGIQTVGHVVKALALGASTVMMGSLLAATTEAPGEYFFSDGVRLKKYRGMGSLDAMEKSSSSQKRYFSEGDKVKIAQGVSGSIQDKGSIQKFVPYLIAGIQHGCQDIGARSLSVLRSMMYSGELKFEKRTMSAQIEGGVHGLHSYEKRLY
Procedure, shortened: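 His-tag-cleaved human IMPDH from E. coli BL21(DE3) pLysS at 0.2 µM. NAD 100 µM, IMP 125 µM; reaction started with IMP. NADH followed at 340 nm. Compounds tested 30 to 0.93 µM. IC50 from variable-slope fit normalized to no-inhibitor and 20 µM MPA controls; n ≥ 3.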

[5] = target: Inosine-5'-monophosphate dehydrogenase (Cryptococcus neoformans var. neoformans serotype D (strain JEC21 /ATCC MYA-565) (Filobasidiella neoformans), UniProt Q5KP44); assay: Inhibition of recombinant Cryptococcus neoformans His-tagged IMPDH expressed in Escherichia coli BL21 (DE3) using IMP as substrate in presence of NAD
Inosine-5'-monophosphate dehydrogenase, sequence (Q5KP44 whole entry): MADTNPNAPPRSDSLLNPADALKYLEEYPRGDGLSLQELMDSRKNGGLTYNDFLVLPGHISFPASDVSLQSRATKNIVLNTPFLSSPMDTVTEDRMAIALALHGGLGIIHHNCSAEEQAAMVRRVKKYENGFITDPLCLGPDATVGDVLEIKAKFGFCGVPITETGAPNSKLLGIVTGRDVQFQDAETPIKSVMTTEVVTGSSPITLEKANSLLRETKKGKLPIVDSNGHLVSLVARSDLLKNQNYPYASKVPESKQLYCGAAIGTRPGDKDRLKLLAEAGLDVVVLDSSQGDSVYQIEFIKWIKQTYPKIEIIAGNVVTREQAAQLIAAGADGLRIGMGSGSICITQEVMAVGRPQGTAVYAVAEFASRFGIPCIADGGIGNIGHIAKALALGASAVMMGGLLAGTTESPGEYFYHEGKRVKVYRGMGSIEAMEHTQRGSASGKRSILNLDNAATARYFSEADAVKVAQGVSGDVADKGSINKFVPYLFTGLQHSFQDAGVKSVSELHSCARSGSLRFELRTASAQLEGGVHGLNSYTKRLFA
Procedure, shortened: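 Recombinant C. neoformans IMPDH (E. coli BL21(DE3) pLysS) at 0.2 µM. IMP and NAD each 500 µM; reaction started with IMP. NADH followed at 340 nm. Compounds tested 20 to 0.02 µM. % activity normalized to no-inhibitor and 20 µM MPA controls, fitted by variable-slope dose-response; n ≥ 3.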

Cryptococcus neoformans = assay: Antifungal activity against Cryptococcus neoformans after 24 hrs by two fold serial dilution method
Candida albicans = assay: Antifungal activity against Candida albicans after 24 hrs by OD530 reading based two fold serial dilution method
[6] = Cytotoxicity against HEK293 cells after 24 hrs by resazurin dye-based fluorescence analysis; format: cell-based; settings: human; procedure, shortened: as §1
[7] = Drug metabolism in DTT containing buffer assessed as formation of 5-phenyl-1,3,4-oxadiazole-2-thiol by LC-MS analysis; format: physicochemical

With `S=c1[nH]nc(-c2ccccc2)o1` the Drug metabolism [1] was “Metabolite_Detected”.
For `O=S1(=O)C=C(Sc2nnc(-c3ccccc3)o2)c2ccccc21`, the CC50 at 24 h [2] was 20 µM, the IC50 [3] was 2.1 µM and the IC50 [4] was 5.6 µM. For the same compound, the IC50 [5] was 0.37 µM, the MIC (Cryptococcus neoformans) was 6 µM (≈ 2.05 µg/mL) and the MIC (Candida albicans) was 6 µM (≈ 2.05 µg/mL). The CC50 at 24 h [6] was 3 µM and the Drug metabolism [7] was “Metabolite_Detected”.
`O=S1(=O)C=C(Sc2nnc(-c3ccncc3)o2)c2ccccc21` gave a CC50 at 24 h [2] of 17 µM, an IC50 [3] of 2.1 µM and an IC50 [4] of 8.6 µM. The IC50 [5] was 0.76 µM, the MIC (Cryptococcus neoformans) was 9 µM (≈ 3.09 µg/mL) and the MIC (Candida albicans) was 6 µM (≈ 2.06 µg/mL). The CC50 at 24 h [6] was 4 µM.
`O=S1(=O)C=C(Sc2nnc(-c3ccc(Cl)cc3)o2)c2ccccc21` showed a CC50 at 24 h [2] of 22 µM, an IC50 [3] of 1.5 µM and an IC50 [4] of 11.1 µM. For the same compound, the IC50 [5] was 0.49 µM, the MIC (Cryptococcus neoformans) was 16 µM (≈ 6.03 µg/mL) and the MIC (Candida albicans) was 167 µM (≈ 62.9 µg/mL). It also gave a CC50 at 24 h [6] of 3 µM.
In the case of `COc1ccc(-c2nnc(SC3=CS(=O)(=O)c4ccccc43)o2)cc1`, the CC50 at 24 h [2] is reported as 22 µM, the IC50 [3] is reported as over 30 µM and the IC50 [4] is reported as over 30 µM. For the same compound, the IC50 [5] was 1.7 µM, the MIC (Cryptococcus neoformans) was 172 µM (≈ 64.1 µg/mL) and the MIC (Candida albicans) was 172 µM (≈ 64.1 µg/mL). It also gave a CC50 at 24 h [6] of 2 µM.
In the case of `Cc1ccc(-c2nnc(SC3=CS(=O)(=O)c4ccccc43)o2)cc1`, the CC50 at 24 h [2] is reported as 31 µM, the IC50 [3] is reported as 5.7 µM and the IC50 [4] is reported as 20.3 µM. For the same compound, the IC50 [5] was 0.41 µM, the MIC (Cryptococcus neoformans) was 22 µM (≈ 7.84 µg/mL) and the MIC (Candida albicans) was 90 µM (≈ 32.1 µg/mL). For the same compound, the CC50 at 24 h [6] was 3 µM.
`COC(=O)c1ccc(-c2nnc(SC3=CS(=O)(=O)c4ccccc43)o2)cc1` gave a CC50 at 24 h [2] of 18 µM, an IC50 [3] of over 30 µM and an IC50 [4] of over 30 µM. For the same compound, the IC50 [5] was 0.34 µM, the MIC (Cryptococcus neoformans) was 60 µM (≈ 24 µg/mL) and the MIC (Candida albicans) was over 160 µM. It also gave a CC50 at 24 h [6] of 4 µM.
`COc1cccc(-c2nnc(SC3=CS(=O)(=O)c4ccccc43)o2)c1` gave a CC50 at 24 h [2] of 20 µM, an IC50 [3] of 1.2 µM and an IC50 [4] of 4.3 µM. The IC50 [5] was 0.15 µM, the MIC (Cryptococcus neoformans) was 8 µM (≈ 2.98 µg/mL) and the MIC (Candida albicans) was 172 µM (≈ 64.1 µg/mL). It also gave a CC50 at 24 h [6] of 3 µM.
Compound `O=S1(=O)C=C(Sc2nnc(-c3ccccn3)o2)c2ccccc21` has a CC50 at 24 h [2] of 24 µM, an IC50 [3] of 4.2 µM and an IC50 [4] of 13.2 µM. The IC50 [5] was 1.06 µM, the MIC (Cryptococcus neoformans) was 6 µM (≈ 2.06 µg/mL) and the MIC (Candida albicans) was 4 µM (≈ 1.37 µg/mL). It also gave a CC50 at 24 h [6] of 5 µM.
In the case of `O=S1(=O)C=C(Sc2nnc(-c3cccc(Cl)c3)o2)c2ccccc21`, the CC50 at 24 h [2] is reported as 27 µM, the IC50 [3] is reported as 1.6 µM and the IC50 [4] is reported as 10.1 µM. The IC50 [5] was 0.4 µM, the MIC (Cryptococcus neoformans) was 6 µM (≈ 2.26 µg/mL) and the MIC (Candida albicans) was 167 µM (≈ 62.9 µg/mL). It also gave a CC50 at 24 h [6] of 6 µM.
In the case of `COc1ccccc1-c1nnc(SC2=CS(=O)(=O)c3ccccc32)o1`, the CC50 at 24 h [2] is reported as 16 µM, the IC50 [3] is reported as 3.2 µM and the IC50 [4] is reported as 9.9 µM. It also gave an IC50 [5] of 0.48 µM, an MIC (Cryptococcus neoformans) of 64 µM (≈ 23.8 µg/mL) and an MIC (Candida albicans) of 172 µM (≈ 64.1 µg/mL). The CC50 at 24 h [6] was 3 µM.
For `O=S1(=O)C=C(Sc2nnc(C3CCCCC3)o2)c2ccccc21`, the CC50 at 24 h [2] was 15 µM, the IC50 [3] was 2.2 µM and the IC50 [4] was 7.6 µM. For the same compound, the IC50 [5] was 0.67 µM, the MIC (Cryptococcus neoformans) was 7 µM (≈ 2.44 µg/mL) and the MIC (Candida albicans) was 46 µM (≈ 16 µg/mL). The CC50 at 24 h [6] was 3 µM.
For `O=S1(=O)C=C(Sc2nnc(-c3ccccc3Cl)o2)c2ccccc21`, the CC50 at 24 h [2] was 25 µM, the IC50 [3] was 1.2 µM and the IC50 [4] was 7.2 µM. For the same compound, the IC50 [5] was 0.23 µM, the MIC (Cryptococcus neoformans) was 6 µM (≈ 2.26 µg/mL) and the MIC (Candida albicans) was 167 µM (≈ 62.9 µg/mL). For the same compound, the CC50 at 24 h [6] was 4 µM.
In the case of `Nc1ccc(-c2nnc(SC3=CS(=O)(=O)c4ccccc43)o2)cc1`, the CC50 at 24 h [2] is reported as 24 µM, the IC50 [3] is reported as 4.5 µM and the IC50 [4] is reported as 13.8 µM. For the same compound, the IC50 [5] was 1.01 µM, the MIC (Cryptococcus neoformans) was 33 µM (≈ 11.8 µg/mL) and the MIC (Candida albicans) was over 179 µM. The CC50 at 24 h [6] was 4 µM.
For `O=S1(=O)C=C(Sc2nnc(-c3cccnc3)o2)c2ccccc21`, the CC50 at 24 h [2] was 14 µM, the IC50 [3] was 2.6 µM and the IC50 [4] was 6.3 µM. It also gave an IC50 [5] of 0.59 µM, an MIC (Cryptococcus neoformans) of 4 µM (≈ 1.37 µg/mL) and an MIC (Candida albicans) of 4 µM (≈ 1.37 µg/mL). It also gave a CC50 at 24 h [6] of 4 µM.
`CC(=O)Nc1ccc(-c2nnc(SC3=CS(=O)(=O)c4ccccc43)o2)cc1` showed a CC50 at 24 h [2] of 31 µM, an IC50 [3] of 4.4 µM and an IC50 [4] of 20.4 µM. For the same compound, the IC50 [5] was 0.16 µM, the MIC (Cryptococcus neoformans) was over 160 µM and the MIC (Candida albicans) was over 160 µM. The CC50 at 24 h [6] was 4 µM.
With `C[C@@H]1[C@H](O)[C@@H](C)/C=C/C=C/C=C/C=C/C=C/C=C/C=C/[C@H](O[C@@H]2O[C@H](C)[C@@H](O)[C@H](N)[C@@H]2O)C[C@@H]2O[C@](O)(C[C@@H](O)C[C@@H](O)[C@H](O)CC[C@@H](O)C[C@@H](O)CC(=O)O[C@H]1C)C[C@H](O)[C@H]2C(=O)O` [AMPHOTERICIN B] the MIC (Cryptococcus neoformans) was 0.25 µM (≈ 0.231 µg/mL) and the MIC (Candida albicans) was 0.18 µM (≈ 0.166 µg/mL).
`OC(Cn1cncn1)(Cn1cncn1)c1ccc(F)cc1F` [FLUCONAZOLE] gave an MIC (Cryptococcus neoformans) of 0.3 µM (≈ 0.0919 µg/mL) and an MIC (Candida albicans) of 8 µM (≈ 2.45 µg/mL).
With `COc1c(C)c2c(c(O)c1C/C=C(\C)CCC(=O)O)C(=O)OC2` [MYCOPHENOLIC ACID] the IC50 [4] was 0.26 µM and the IC50 [5] was 0.12 µM.
